Laboratory results published in ChEMBL document CHEMBL1142492 (J Med Chem, 2008).

Tests used:
[1] = target: Calcium/calmodulin-dependent protein kinase type II subunit delta (Homo sapiens) (UniProt Q13557); experiment: Inhibition of CAMK2D at 3 uM
[2] = target: Serine/threonine-protein kinase D3 (Homo sapiens) (UniProt O94806); experiment: Inhibition of PRKD3 at 3 uM
[3] = target: Serine/threonine-protein kinase PLK1 (Homo sapiens) (UniProt P53350); experiment: Inhibition of PLK1 at 3 uM
[4] = target: Prostaglandin E2 receptor EP4 subtype (Homo sapiens) (UniProt P35408); experiment: Inhibition of human prostanoid EP4 receptor at 3 uM
Outline: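 Counter-screen binding/enzyme panel at single 3 μM, n=2; results as percent inhibition. Species per target as listed (rat NMDA, GABAA sites; human receptors, transporters; rabbit ACE).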

[5] = tested on: Phosphatidylinositol 4,5-bisphosphate 3-kinase catalytic subunit alpha isoform (Homo sapiens), P42336 [E545K]; experiment: Inhibition of PIK3CA E545K mutant at 3 uM
Homo sapiens = organism: Homo sapiens; conditions: 3 uM
[6] = target: Leukocyte tyrosine kinase receptor (Homo sapiens) (UniProt P29376); experiment: Inhibition of LTK at 3 uM
[7] = target: Serine/threonine-protein kinase Nek6 (Homo sapiens) (UniProt Q9HC98); experiment: Inhibition of NEK6 at 3 uM
[8] = target: Serine/threonine-protein kinase LATS1 (Homo sapiens) (UniProt O95835); experiment: Inhibition of LATS1 at 3 uM
[9] = target: Serine/threonine-protein kinase ULK1 (Homo sapiens) (UniProt O75385); experiment: Inhibition of ULK1 at 3 uM
[10] = target: RAC-beta serine/threonine-protein kinase (Homo sapiens) (UniProt P31751); experiment: Inhibition of AKT2 at 3 uM
[11] = target: Bone morphogenetic protein receptor type-1A (Homo sapiens) (UniProt P36894); experiment: Inhibition of BMPR1A at 3 uM
[12] = tested on: Tyrosine-protein kinase ABL1 (Homo sapiens), P00519 [T315I]; experiment: Inhibition of ABL1 T315I mutant at 3 uM
[13] = target: NUAK family SNF1-like kinase 2 (Homo sapiens) (UniProt Q9H093); experiment: Inhibition of SNARK at 3 uM
[14] = target: Mitogen-activated protein kinase 9 (Homo sapiens) (UniProt P45984); experiment: Inhibition of JNK2 at 3 uM
[15] = target: Epithelial discoidin domain-containing receptor 1 (Homo sapiens) (UniProt Q08345); experiment: Inhibition of DDR1 at 3 uM
[16] = target: Proto-oncogene tyrosine-protein kinase ROS (Homo sapiens) (UniProt P08922); experiment: Inhibition of ROS1 at 3 uM
[17] = target: Myosin light chain kinase, smooth muscle (Homo sapiens) (UniProt Q15746); experiment: Inhibition of MYLK at 3 uM
[18] = target: Protein kinase C theta type (Homo sapiens) (UniProt Q04759); experiment: Inhibition of PRKCQ at 3 uM
[19] = target: Casein kinase II subunit alpha' (Homo sapiens) (UniProt P19784); experiment: Inhibition of CSNK2A2 at 3 uM
[20] = tested on: Mast/stem cell growth factor receptor Kit (Homo sapiens), P10721 [D816V]; experiment: Inhibition of KIT D816V mutant at 3 uM
in vivo = conditions: Sprague-Dawley, rat, po, 2 mg/kg
[21] = target: Phosphatidylinositol 4,5-bisphosphate 3-kinase catalytic subunit gamma isoform (Homo sapiens) (UniProt P48736); experiment: Inhibition of PIK3CG at 3 uM
[22] = target: Serine/threonine-protein kinase N1 (Homo sapiens) (UniProt Q16512); experiment: Inhibition of PKN1 at 3 uM

Sequence of Calcium/calmodulin-dependent protein kinase type II subunit delta (Homo sapiens) (Q13557 whole entry): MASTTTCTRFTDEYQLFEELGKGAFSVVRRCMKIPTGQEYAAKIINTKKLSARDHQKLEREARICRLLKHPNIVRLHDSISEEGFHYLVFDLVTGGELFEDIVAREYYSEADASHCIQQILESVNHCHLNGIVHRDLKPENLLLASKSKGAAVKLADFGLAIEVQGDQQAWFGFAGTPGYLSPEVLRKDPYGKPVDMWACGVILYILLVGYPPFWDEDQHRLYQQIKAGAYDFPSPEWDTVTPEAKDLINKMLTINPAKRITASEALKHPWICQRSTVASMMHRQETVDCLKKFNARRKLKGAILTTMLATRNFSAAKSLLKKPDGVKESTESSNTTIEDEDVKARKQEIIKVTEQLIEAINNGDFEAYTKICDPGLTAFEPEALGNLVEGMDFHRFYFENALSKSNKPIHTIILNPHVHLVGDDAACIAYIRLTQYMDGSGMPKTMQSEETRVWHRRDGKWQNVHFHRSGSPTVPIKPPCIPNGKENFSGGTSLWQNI
Sequence of Proto-oncogene tyrosine-protein kinase ROS (Homo sapiens) (P08922 whole entry): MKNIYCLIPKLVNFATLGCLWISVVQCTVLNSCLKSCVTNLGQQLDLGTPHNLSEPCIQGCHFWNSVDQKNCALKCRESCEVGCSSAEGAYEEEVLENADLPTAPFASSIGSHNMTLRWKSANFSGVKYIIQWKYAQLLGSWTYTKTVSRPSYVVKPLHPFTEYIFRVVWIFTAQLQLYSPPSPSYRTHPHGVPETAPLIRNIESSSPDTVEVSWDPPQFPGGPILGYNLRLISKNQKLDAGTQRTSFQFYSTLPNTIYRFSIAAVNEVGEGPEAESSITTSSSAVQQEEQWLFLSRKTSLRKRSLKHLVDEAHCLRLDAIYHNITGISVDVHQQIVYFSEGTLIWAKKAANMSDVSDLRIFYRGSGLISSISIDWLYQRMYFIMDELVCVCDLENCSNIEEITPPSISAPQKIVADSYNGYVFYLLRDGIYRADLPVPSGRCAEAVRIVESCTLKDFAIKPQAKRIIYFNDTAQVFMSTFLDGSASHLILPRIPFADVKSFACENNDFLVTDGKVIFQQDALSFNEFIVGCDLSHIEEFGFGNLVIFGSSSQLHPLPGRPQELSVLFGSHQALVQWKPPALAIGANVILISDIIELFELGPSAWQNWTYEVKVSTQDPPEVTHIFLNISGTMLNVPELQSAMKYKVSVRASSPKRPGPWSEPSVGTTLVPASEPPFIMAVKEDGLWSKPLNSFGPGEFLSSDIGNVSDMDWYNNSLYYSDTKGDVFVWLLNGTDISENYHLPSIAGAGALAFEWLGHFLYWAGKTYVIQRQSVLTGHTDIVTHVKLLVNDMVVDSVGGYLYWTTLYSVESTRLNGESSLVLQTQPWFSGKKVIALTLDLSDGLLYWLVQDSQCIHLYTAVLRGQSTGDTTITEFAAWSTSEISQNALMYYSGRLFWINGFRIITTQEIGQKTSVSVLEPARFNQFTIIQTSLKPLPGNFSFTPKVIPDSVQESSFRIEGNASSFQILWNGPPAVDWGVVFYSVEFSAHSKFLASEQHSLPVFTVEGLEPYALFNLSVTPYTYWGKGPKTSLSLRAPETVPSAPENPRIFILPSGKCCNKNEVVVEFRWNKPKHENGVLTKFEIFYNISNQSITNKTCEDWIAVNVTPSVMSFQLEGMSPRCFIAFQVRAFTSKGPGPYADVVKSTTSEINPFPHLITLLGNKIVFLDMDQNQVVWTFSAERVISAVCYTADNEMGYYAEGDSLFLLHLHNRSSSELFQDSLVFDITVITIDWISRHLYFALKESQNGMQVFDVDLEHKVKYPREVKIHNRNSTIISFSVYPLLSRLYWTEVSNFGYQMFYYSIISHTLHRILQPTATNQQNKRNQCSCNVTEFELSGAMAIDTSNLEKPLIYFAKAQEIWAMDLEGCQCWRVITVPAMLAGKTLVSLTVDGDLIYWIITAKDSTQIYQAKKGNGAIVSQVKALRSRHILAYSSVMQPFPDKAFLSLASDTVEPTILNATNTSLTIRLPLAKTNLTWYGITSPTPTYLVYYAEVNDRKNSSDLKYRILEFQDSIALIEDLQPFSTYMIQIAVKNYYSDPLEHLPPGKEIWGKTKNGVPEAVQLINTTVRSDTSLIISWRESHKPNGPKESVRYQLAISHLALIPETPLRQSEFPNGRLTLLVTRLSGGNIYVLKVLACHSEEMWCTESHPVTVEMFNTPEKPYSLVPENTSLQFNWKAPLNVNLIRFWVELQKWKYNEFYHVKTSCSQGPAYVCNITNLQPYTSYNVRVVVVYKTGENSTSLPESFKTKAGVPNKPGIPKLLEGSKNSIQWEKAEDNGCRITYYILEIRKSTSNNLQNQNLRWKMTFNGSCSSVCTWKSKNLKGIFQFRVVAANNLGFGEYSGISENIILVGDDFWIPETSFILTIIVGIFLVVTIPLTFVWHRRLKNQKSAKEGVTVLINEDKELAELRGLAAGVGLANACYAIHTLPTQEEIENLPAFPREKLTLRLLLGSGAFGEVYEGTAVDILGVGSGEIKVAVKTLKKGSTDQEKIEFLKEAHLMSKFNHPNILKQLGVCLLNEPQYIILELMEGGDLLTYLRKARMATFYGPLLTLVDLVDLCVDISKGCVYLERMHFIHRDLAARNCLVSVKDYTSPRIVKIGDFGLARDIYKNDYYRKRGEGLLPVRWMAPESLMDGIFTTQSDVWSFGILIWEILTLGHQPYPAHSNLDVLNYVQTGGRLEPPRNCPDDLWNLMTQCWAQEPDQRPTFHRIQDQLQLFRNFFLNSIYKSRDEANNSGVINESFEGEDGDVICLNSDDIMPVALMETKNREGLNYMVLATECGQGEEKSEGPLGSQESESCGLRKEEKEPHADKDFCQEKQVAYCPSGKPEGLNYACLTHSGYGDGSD
Sequence of RAC-beta serine/threonine-protein kinase (Homo sapiens) (P31751 whole entry): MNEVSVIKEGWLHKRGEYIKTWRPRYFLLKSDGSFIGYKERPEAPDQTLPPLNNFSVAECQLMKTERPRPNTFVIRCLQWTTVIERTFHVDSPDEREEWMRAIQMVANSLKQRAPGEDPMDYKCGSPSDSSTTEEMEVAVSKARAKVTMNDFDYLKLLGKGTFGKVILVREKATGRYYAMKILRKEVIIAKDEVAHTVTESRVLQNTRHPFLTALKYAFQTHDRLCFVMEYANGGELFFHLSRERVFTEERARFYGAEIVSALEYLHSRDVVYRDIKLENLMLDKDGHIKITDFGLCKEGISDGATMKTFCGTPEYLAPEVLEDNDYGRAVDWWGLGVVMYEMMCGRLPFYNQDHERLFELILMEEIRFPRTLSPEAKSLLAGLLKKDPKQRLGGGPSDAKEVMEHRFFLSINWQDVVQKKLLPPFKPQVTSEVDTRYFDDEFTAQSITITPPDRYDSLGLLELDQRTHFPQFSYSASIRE
Sequence of NUAK family SNF1-like kinase 2 (Homo sapiens) (Q9H093 whole entry): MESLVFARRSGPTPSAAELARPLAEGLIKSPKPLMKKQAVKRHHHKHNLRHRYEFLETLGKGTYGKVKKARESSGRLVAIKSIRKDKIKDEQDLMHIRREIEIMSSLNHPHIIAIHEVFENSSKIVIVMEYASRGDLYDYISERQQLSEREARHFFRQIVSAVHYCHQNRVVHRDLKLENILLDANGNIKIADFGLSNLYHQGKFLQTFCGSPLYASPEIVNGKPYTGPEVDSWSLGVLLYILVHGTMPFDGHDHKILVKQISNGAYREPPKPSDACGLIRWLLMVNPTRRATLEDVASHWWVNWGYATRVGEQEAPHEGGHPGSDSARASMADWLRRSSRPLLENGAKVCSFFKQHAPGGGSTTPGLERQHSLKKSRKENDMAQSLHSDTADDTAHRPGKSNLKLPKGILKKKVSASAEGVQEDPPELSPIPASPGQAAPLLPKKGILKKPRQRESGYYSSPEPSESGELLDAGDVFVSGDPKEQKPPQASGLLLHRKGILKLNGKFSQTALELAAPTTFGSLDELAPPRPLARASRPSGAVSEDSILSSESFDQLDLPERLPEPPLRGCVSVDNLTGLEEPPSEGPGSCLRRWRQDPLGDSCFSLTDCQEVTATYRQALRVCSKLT
Sequence of Leukocyte tyrosine kinase receptor (Homo sapiens) (P29376 whole entry): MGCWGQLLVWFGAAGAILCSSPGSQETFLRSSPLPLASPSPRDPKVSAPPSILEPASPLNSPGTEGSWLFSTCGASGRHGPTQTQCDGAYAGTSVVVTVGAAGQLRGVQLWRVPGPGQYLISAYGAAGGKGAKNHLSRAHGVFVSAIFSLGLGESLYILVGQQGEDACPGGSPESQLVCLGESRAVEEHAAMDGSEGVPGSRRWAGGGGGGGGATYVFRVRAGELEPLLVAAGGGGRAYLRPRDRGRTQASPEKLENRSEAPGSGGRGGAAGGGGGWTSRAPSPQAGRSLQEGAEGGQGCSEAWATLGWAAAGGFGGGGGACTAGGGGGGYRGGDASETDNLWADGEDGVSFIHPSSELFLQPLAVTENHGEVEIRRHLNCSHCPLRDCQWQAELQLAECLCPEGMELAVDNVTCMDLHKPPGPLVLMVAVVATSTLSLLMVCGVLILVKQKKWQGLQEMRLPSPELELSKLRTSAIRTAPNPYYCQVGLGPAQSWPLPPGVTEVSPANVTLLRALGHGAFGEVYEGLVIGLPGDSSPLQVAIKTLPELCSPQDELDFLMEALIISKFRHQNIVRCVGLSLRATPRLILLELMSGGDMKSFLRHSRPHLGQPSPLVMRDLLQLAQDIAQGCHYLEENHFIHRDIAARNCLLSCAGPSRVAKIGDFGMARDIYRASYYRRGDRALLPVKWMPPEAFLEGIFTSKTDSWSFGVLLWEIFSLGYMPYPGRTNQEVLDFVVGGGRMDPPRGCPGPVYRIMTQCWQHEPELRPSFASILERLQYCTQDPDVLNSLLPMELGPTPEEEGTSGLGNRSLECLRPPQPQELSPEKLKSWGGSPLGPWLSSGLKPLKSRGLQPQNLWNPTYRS

CN(C)CCOc1cc(-c2cn[nH]c2)ccc1NC(=O)C1COc2ccccc2O1 (centres undefined) [SR-3677]
inhibition [1]: < 10% | inhibition [2]: < 10% | inhibition [3]: < 10% | inhibition [4]: 5% | inhibition [5]: < 10% | inhibition (Homo sapiens): 12% | inhibition [6]: < 10% | inhibition [7]: < 10% | inhibition [8]: < 10% | inhibition [9]: < 10% | inhibition [10]: < 10% | inhibition [11]: < 10% | inhibition [12]: < 10% | inhibition [13]: < 10% | inhibition [14]: < 10% | inhibition [15]: < 10% | inhibition [16]: < 10% | inhibition [17]: < 10% | inhibition [18]: < 10% | inhibition [19]: < 10% | inhibition [20]: < 10% | Cmax (in vivo): 50 nM | inhibition [21]: < 10% | inhibition [22]: < 10%
